Measurements collected from several papers.
Compare with care: the assays were run in different laboratories.
Target: Serine/threonine-protein kinase D2 (PRKD2, Homo sapiens, UniProt Q9BZL6)
One construct used (Q9BZL6 1-878): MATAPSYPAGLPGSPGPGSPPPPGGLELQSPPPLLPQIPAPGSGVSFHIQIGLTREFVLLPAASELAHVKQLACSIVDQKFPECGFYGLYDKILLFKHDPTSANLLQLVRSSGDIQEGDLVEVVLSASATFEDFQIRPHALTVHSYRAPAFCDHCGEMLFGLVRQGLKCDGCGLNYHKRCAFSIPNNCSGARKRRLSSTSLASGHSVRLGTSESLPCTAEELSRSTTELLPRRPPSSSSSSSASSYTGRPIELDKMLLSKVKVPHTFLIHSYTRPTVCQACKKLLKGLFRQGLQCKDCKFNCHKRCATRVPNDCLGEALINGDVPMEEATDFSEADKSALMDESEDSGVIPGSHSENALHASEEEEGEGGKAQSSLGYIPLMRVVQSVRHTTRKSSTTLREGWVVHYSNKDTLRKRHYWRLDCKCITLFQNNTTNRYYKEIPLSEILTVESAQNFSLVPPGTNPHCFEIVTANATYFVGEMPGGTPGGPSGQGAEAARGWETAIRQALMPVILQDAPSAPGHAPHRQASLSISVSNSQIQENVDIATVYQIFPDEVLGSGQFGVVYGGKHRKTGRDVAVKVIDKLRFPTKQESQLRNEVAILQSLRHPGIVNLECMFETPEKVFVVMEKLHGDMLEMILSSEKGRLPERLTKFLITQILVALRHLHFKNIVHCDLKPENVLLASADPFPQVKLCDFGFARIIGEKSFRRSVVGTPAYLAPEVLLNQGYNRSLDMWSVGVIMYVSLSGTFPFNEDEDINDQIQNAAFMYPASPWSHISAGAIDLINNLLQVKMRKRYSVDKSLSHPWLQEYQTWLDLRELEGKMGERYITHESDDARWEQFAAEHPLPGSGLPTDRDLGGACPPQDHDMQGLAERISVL

Structure (SMILES) | effect on | mode | technique | concentration | quantity | value
CO[C@@H]1[C@H](N(C)C(=O)c2ccccc2)C[C@H]2O[C@]1(C)n1c3ccccc3c3c4c(c5c6ccccc6n2c5c31)C(=O)NC4 | enzyme activity | inhibitor | – | 1 µM | inhibition | 18%
COc1ccc2oc(-c3ccc4nc(N)oc4c3)c/c(=N\c3ccccc3NC(=O)CCN)c2c1 | binding | – | – | 1 µM | remaining binding | 94%
CCCCC(=O)Nc1ccc(-c2ccc3ncn(CCC)c(=O)c3c2)cn1 | binding | – | competition with immobilised ligand | 0.5 µM | remaining binding | 88%
C#Cc1cc(-c2cc(Nc3nc(N[C@@H](C)c4ccc(F)cn4)ncc3Cl)n[nH]2)ccc1C=O | enzyme activity | inhibitor | – | 0.2 µM | inhibition | 5.36%
Cc1ccc(NC(=O)c2ccnc(C(F)(F)F)c2)cc1-c1cc(OCCO)nc(N2CCOCC2)c1 | binding | – | – | 1 µM | remaining binding | 88%
Cc1cc(O)c(-c2ccc([C@@H](C)CN(C)C)cc2)c2c1[nH]c(=O)c1sccc12 | enzyme activity | inhibitor | – | 0.1 µM | inhibition | -4.52%
C=CC(=O)N1CCC([C@@H]2CCNc3c(C(N)=O)c(-c4ccc(Oc5ccccc5)cc4)nn32)CC1 | enzyme activity | inhibitor | – | 1 µM | inhibition | 3%
C1=C/COCc2cc(ccc2OCCN2CCCC2)Nc2nccc(n2)-c2cccc(c2)COC/1 | binding | – | – | 0.1 µM | remaining binding | 100%
C[C@H]1CC[C@H](n2c3cnccc3c3cnc(Nc4ccc5c(n4)CCN(C(=O)CO)C5)nc32)CC1 | cell-free assay | – | – | 1 µM | remaining signal | 100%
